From ChEMBL document CHEMBL3751796, “Structure-Based Discovery of Novel Cyclophilin A Inhibitors for the Treatment of Hepatitis C Virus Infections” (J Med Chem, 2015)
The source made the active and inactive calls.

Experiments:
Hepatitis C virus [1] = test: Antiviral activity against HCV genotype 1b Con1 infected in human Huh7.5 cells assessed as inhibition of NS5B expression in membrane fractions at 2 uM by Western blot analysis; assay type: functional, organism-based; details: Hepacivirus hominis, isolate Con1, Huh-7
Method in brief: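 Con1b replicon cells treated with 2 μM. Total lysates, and a membrane fraction prepared by hypotonic buffer, dounce homogenization, 220g spin and then 68 000g for 1 h at 4 °C, analyzed by Western blot for NS5A and NS5B.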

[2] = target: T1, Peptidyl-prolyl cis-trans isomerase A (Homo sapiens, UniProt P62937); test: Inhibition of recombinant GST-tagged Cyclophilin A (unknown origin) interaction with HCV GST-tagged NS5B at 2 to 4 uM by GST pulldown assay
Target sequence in this assay (P62937 whole entry, looked up): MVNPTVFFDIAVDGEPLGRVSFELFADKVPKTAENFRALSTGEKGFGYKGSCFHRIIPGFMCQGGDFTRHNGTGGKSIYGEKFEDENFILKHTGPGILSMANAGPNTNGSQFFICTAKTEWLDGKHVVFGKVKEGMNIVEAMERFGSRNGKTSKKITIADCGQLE

[3] = target: T1, Peptidyl-prolyl cis-trans isomerase A; test: Inhibition of human Cyclophilin A interaction with HCV genotype 1b Con1 NS5A in human Huh7.5 cells at 2 uM by co-immunoprecipitation assay; assay type: cell-based; details: Huh-7
Target sequence in this assay (P62937 whole entry, looked up): as above

[4] = target: T1, Peptidyl-prolyl cis-trans isomerase A; test: Inhibition of human Cyclophilin A interaction with HCV genotype 1b Con1 NS5A in human Huh7.5 cells after 72 hrs by mammalian two-hybrid assay; assay type: cell-based; details: Huh-7
Target sequence in this assay (P62937 whole entry, looked up): as above

Mus musculus [5] = species on record: Mus musculus; test: Activation of calcium-dependent calcineurin phosphatase activity in ionomycin-stimulated BALB/c mouse splenocytes assessed as dephosphorylation of NFAT1 at 1 to 10 uM preincubated for 20 hrs followed by ionomycin stimulation measured after 4 hrs by Western blot analysis
Method in brief: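 Mouse splenocytes, 2 × 10^6/well, exposed to compound for 20 h at 37 °C, then ionomycin 1 μg/mL for 4 h. Lysed on ice for 10 min and spun at 19 000g. NFAT phosphorylation status in the supernatant read by Western blot with anti-NFATc1 antibody.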

Mus musculus [6] = species on record: Mus musculus; test: Activation of calcium-dependent calcineurin phosphatase activity in ionomycin-stimulated BALB/c mouse splenocytes assessed as nuclear translocation of NFAT1 at 5 uM preincubated for 20 hrs followed by ionomycin stimulation measured after 4 hrs by DAPI staining based confocal microscopy
Method in brief: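 Splenocytes were pretreated 20 h, then stimulated with ionomycin 1 μg/mL for 4 h. Fixed in 3.7% formaldehyde, permeabilized with 0.5% Triton X-100, and incubated overnight at 4 °C with anti-NFAT1 (1:100, 3% BSA). Alexa 546 secondary 1:200 for 2 h, DAPI counterstain, then confocal imaging of NFAT1 localization.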

[7] = target: T1, Peptidyl-prolyl cis-trans isomerase A; test: Inhibition of Cyclophilin A in human Huh7.5 cells infected with HCV assessed as reduction in viral RNA replication level at 0.5 to 4 uM by luciferase reporter gene assay; assay type: cell-based; details: Huh-7
Method in brief: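 Huh7.5 cells infected with JFH1-Luc (Renilla luciferase reporter) virus at MOI 0.004 for 5 h at 37 °C, with or without test chemicals. Renilla luciferase activity was read from cell lysates on day 3 postinfection.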
Target sequence in this assay (P62937 whole entry, looked up): as above

Hepatitis C virus [8] = test: Antiviral activity against HCV genotype 1b Con1 infected in human Huh7.5 cells assessed as inhibition of NS5B expression at 2 uM by DAPI staining based confocal microscopy; assay type: functional, organism-based; details: Hepacivirus hominis, isolate Con1, Huh-7
Method in brief: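 Con1b replicon cells treated at 2 μM. Stained with Alexa red anti-NS5A and Alexa green anti-NS5B antibodies plus DAPI, then imaged by confocal microscopy for colocalization. Images representative of at least three experiments.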

Hepatitis C virus [9] = test: Antiviral activity against HCV genotype 2a JFH1 infected in human Huh7.5 cells expressing GFP-fused NS5A measured 72 hrs post infection by hoechst 33342 staining based confocal microscopy; assay type: functional, organism-based, Hepacivirus hominis; details: JFH-1, Huh-7, 72 h
Hepatitis C virus [10] = test: Antiviral activity against HCV genotype 1b Con1 infected in human Huh7.5 cells assessed as stimulation of STAT1 mRNA expression at 2 uM incubated up to 96 hrs by qRT-PCR method; assay type: functional, organism-based; details: Hepacivirus hominis, isolate Con1, Huh-7, TDE = time-dependent effect
Method in brief: (§1)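 mRNA measured by SYBR Green qRT-PCR using the 2^−ΔΔCT method, normalized to GAPDH and expressed as fold change vs controls.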

Hepatitis C virus [11] = test: Antiviral activity against HCV genotype 1b Con1 infected in human Huh7.5 cells assessed as stimulation of ISG15 mRNA expression at 2 uM incubated up to 96 hrs by qRT-PCR method; assay type: functional, organism-based; details: Hepacivirus hominis, isolate Con1, Huh-7, TDE = time-dependent effect; method in brief: as §1
Hepatitis C virus [12] = test: Antiviral activity against HCV genotype 1b Con1 infected in human Huh7.5 cells assessed as stimulation of STAT1 expression at 2 uM incubated up to 96 hrs by Western blot analysis; assay type: functional, organism-based; details: Hepacivirus hominis, isolate Con1, Huh-7, TDE = time-dependent effect
Hepatitis C virus [13] = test: Antiviral activity against HCV genotype 1b Con1 infected in human Huh7.5 cells assessed as stimulation of OAS1 expression at 2 uM incubated up to 96 hrs by Western blot analysis; assay type: functional, organism-based; details: Hepacivirus hominis, isolate Con1, Huh-7, TDE = time-dependent effect
Hepatitis C virus [14] = test: Antiviral activity against HCV genotype 1b Con1 infected in human Huh7.5 cells assessed as upregulation of IFN-alpha mRNA expression incubated up to 96 hrs by qRT-PCR method; assay type: functional, organism-based; details: Hepacivirus hominis; isolate Con1; Huh-7; method in brief: as §1
Hepatitis C virus [15] = test: Antiviral activity against HCV infected in human Huh7.5 cells assessed as inhibition of IL-8 level by ELISA in presence of IFN-alpha; assay type: functional, organism-based; details: Hepacivirus hominis; Huh-7
Hepatitis C virus [16] = test: Antiviral activity against HCV genotype 1b Con1 infected in human Huh7 cells xenografted in immunodeficient NOD/SCID mouse assessed as inhibition of HCV RNA level in liver at 50 mg/kg, ip up to 14 days by qRT-PCR method; assay type: functional, organism-based; details: Hepacivirus hominis, isolate Con1, Huh-7
Method in brief: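 NOD/SCID mice engrafted intrasplenically with Huh7 HCV-Con1b replicon cells (1 × 10^6 in PBS). From week 6, 50 mg/kg given ip for 14 days, five mice per group. Liver HCV RNA measured by SYBR Green qRT-PCR, 2^−ΔΔCT method, normalized to GAPDH, fold change vs controls.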

Mus musculus [17] = test: Toxicity in NOD/SCID mouse assessed as body weight change at 50 mg/kg, ip measured up to 14 days; assay type: organism-based; details: in vivo, 336 h
Hepatitis C virus [18] = test: Antiviral activity against HCV genotype 1b Con1 infected in human Huh7 cells xenografted in immunodeficient NOD/SCID mouse assessed as inhibition of NS5A expression in liver at 50 mg/kg, ip up to 14 days by DAPI staining based confocal microscopy; assay type: functional, organism-based; details: Hepacivirus hominis, isolate Con1, Huh-7
Method in brief: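 Replicon-engrafted NOD/SCID mice, 50 mg/kg ip for 14 days from week 6, n=5. Paraffin liver sections incubated overnight at 4 °C with anti-human hepatocyte (Hep par 1) and anti-NS5A antibodies (1:50). Alexa 488/546 secondaries 1:100 for 2 h, DAPI 5 min, then confocal imaging.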

[19] = target: T1, Peptidyl-prolyl cis-trans isomerase A
Target sequence in this assay (P62937 whole entry): as the sequence (P62937 whole entry, looked up) above

[20] = target: T2, Peptidyl-prolyl cis-trans isomerase B (Homo sapiens, UniProt P23284)
T2 sequence (P23284 whole entry): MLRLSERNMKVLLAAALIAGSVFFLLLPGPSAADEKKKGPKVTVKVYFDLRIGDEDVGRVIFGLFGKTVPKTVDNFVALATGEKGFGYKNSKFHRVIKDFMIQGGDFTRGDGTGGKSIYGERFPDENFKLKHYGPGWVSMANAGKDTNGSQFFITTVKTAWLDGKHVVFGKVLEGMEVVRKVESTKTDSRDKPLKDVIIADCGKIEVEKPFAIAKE

[21] = target: T2, Peptidyl-prolyl cis-trans isomerase B; test: Dissociation rate to Cyclophilin B (unknown origin) by surface plasmon resonance analysis
[22] = target: T1, Peptidyl-prolyl cis-trans isomerase A; test: Inhibition of Cyclophilin A peptidyl-prolyl cis-trans isomerase activity (unknown origin) using Succ-Ala-Leu-Pro-Phe-p-nitroaniline as substrate by enzyme kinetic analysis
Target sequence in this assay (P62937 whole entry): as the sequence (P62937 whole entry, looked up) above

COc1cc(C(C(=O)NC2CCCCC2)N(C(=O)Cc2c[nH]c3ccccc23)c2ccc(C(C)C)cc2)cc(OC)c1OC (configuration not stated)
570 nM: Kd [19]
8.25 ×10⁻⁴ /s: koff [21]
1120 nM: EC50 (Hepatitis C virus [9])
5.5 nM: IC50 [22]
Non-toxic: Activity (Mus musculus [17])
active: inhibition (Hepatitis C virus [1]) | inhibition [2] | inhibition [3] | inhibition [4] | Activity (Mus musculus [5]) | Activity (Mus musculus [6]) | inhibition [7] | inhibition (Hepatitis C virus [8]) | Activity (Hepatitis C virus [10]) tde | Activity (Hepatitis C virus [11]) tde | Activity (Hepatitis C virus [12]) tde | Activity (Hepatitis C virus [13]) tde | Activity (Hepatitis C virus [14]) | inhibition (Hepatitis C virus [15]) | inhibition (Hepatitis C virus [16]) | inhibition (Hepatitis C virus [18])
2100 nM: Kd [20]
